Reference: ChEMBL document CHEMBL1765049, “Inhibitory properties of 2-substituent-1H-benzimidazole-4-carboxamide derivatives against enteroviruses” (Bioorg Med Chem, 2011)

Experiments:
[1] = (§1) Cytotoxicity against african green monkey Vero cells; format: cell-based; conditions: chlorocebus sabaeus, Vero cells; read-out: TC50 (the source's name)
In short: (§2)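 TC50 is the compound concentration killing 50% of Vero cells (inhibiting cell growth by 50%). Compounds were dissolved in DMSO and diluted in medium, then added to seeded Vero cells. Cell wells were examined when cytopathic effect in virus-infected control wells exceeded grade 4.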

Coxsackievirus B3 = assay: Antiviral activity against Coxsackievirus B3 infected in african green monkey Vero cells assessed as inhibition of viral growth after 24 hrs by Reed-Muench method; format: functional, organism-based; conditions: Enterovirus B
In short: (§3)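 Vero cells were seeded and after 24 h exposed to virus for 2 h. Compounds were then added after being dissolved in DMSO and diluted in culture medium. Cell-control and virus-control wells were run alongside. Cytopathic effect was scored once the virus wells exceeded grade 4. The 50% inhibitory concentration of virus growth was calculated by the Reed–Muench method.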

[2] = Selectivity index, ratio of TC50 for african green monkey Vero cells to IC50 for Coxsackievirus B3; format: toxicity, cell-based; conditions: read-out: Selectivity Index
In short: (§4)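 Selectivity index is calculated as TC50 in Vero cells divided by the antiviral IC50 against the named enterovirus. Both values come from the same Vero cytopathic-effect assay, with compounds dissolved in DMSO and diluted in medium.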

[3] = Selectivity index, ratio of TC50 for african green monkey Vero cells to IC50 for Coxsackievirus A16; format: toxicity, cell-based; conditions: read-out: Selectivity Index; in short: as §4
Coxsackievirus A16 = assay: Antiviral activity against Coxsackievirus A16 infected in african green monkey Vero cells assessed as inhibition of viral growth after 24 hrs by Reed-Muench method; format: functional, cell-based; in short: as §3
Enterovirus A71 [4] = assay: Antiviral activity against Human enterovirus 71 infected in african green monkey Vero cells assessed as inhibition of viral growth after 48 hrs by Reed-Muench method; format: functional, organism-based; conditions: Enterovirus A; in short: as §3
[5] = Selectivity index, ratio of TC50 for african green monkey Vero cells to IC50 for Human enterovirus 71; format: toxicity, cell-based; conditions: read-out: Selectivity Index; in short: as §4
[6] = Selectivity index, ratio of TC50 for african green monkey Vero cells to IC50 for Coxsackievirus B6; format: toxicity, cell-based; conditions: read-out: Selectivity Index; in short: as §4
Coxsackievirus B6 = assay: Antiviral activity against Coxsackievirus B6 infected in african green monkey Vero cells assessed as inhibition of viral growth after 24 hrs by Reed-Muench method; format: functional, organism-based; conditions: Enterovirus B; in short: as §3
Enterovirus A71 [7] = assay: Antiviral activity against Human enterovirus 71 infected in african green monkey Vero cells assessed as inhibition of viral growth after 24 hrs by Reed-Muench method; format: functional, organism-based; conditions: Enterovirus A; in short: as §3
Vero = assay: as §1; format: cell-based; conditions: chlorocebus sabaeus, vero; in short: as §2
[8] = Enterovirus A, Vero, 24 h, read-out: IC50

## COc1ccc(-c2nc3c(C(=O)Nc4ccccc4F)cccc3[nH]2)cc1OC
[1]
  CC50: 24.5 µM
Coxsackievirus B3
  IC50: 3.5 µM
[2]
  selectivity ratio: 7
[3]
  selectivity ratio: 7
Coxsackievirus A16; [8]
  IC50: 3.5 µM

## O=C(N[C@H](CO)[C@H](O)c1ccc([N+](=O)[O-])cc1)c1cccc2[nH]c(-c3ccccn3)nc12
[1]
  CC50: 1330 µM
Coxsackievirus B3
  IC50: 4.06 µM
[2]
  selectivity ratio: 328
Enterovirus A71 [4]
  IC50: 4.06 µM
[5]
  selectivity ratio: 328

## Cc1csc(NC(=O)c2cccc3[nH]c(-c4ccccn4)nc23)n1
[1]
  CC50: 17.7 µM
Coxsackievirus B3
  IC50: 1.76 µM
[2]
  selectivity ratio: 10

## O=C(N[C@H](CO)[C@H](O)c1ccc([N+](=O)[O-])cc1)c1cccc2[nH]c(-c3cccnc3)nc12
[1]
  CC50: 148 µM
Coxsackievirus B3
  IC50: 28.6 µM
[2]
  selectivity ratio: 5.2

## Cc1csc(NC(=O)c2cccc3[nH]c(-c4cccnc4)nc23)n1
[1]
  CC50: 111 µM
Coxsackievirus B3
  IC50: 16.2 µM
[2]
  selectivity ratio: 6.8

## O=C(N[C@H](CO)[C@H](O)c1ccc([N+](=O)[O-])cc1)c1cccc2[nH]c(-c3ccncc3)nc12
[1]
  CC50: 123 µM
Coxsackievirus B3
  IC50: 30.2 µM
[2]
  selectivity ratio: 4.1

## Cc1csc(NC(=O)c2cccc3[nH]c(-c4ccncc4)nc23)n1
[1]
  CC50: 111 µM
Coxsackievirus B3
  IC50: 21.3 µM
[2]
  selectivity ratio: 5.2

## O=C(Nc1ccccc1F)c1cccc2[nH]c(-c3ccco3)nc12
[1]
  CC50: 25 µM
Coxsackievirus B3
  IC50: 3.3 µM
[2]
  selectivity ratio: 7.5

## O=C(N[C@H](CO)[C@H](O)c1ccc([N+](=O)[O-])cc1)c1cccc2[nH]c(-c3ccco3)nc12
[1]
  CC50: 152 µM
Coxsackievirus B3
  IC50: 37.7 µM
[2]
  selectivity ratio: 4

## C[C@@H](NC(=O)c1cccc2[nH]c(-c3ccco3)nc12)[C@H](O)c1ccc(Cl)cc1
[1]
  CC50: 162 µM
Coxsackievirus B3
  IC50: 13.4 µM
[2]
  selectivity ratio: 12.1

## O=C(Nc1ccccc1F)c1cccc2[nH]c(-c3ccc([N+](=O)[O-])o3)nc12
[1]
  CC50: 75.9 µM
Coxsackievirus B3
  IC50: 25.3 µM
[2]
  selectivity ratio: 3

## O=C(N[C@H](CO)[C@H](O)c1ccc([N+](=O)[O-])cc1)c1cccc2[nH]c(-c3ccc([N+](=O)[O-])o3)nc12
[1]
  CC50: 68.7 µM
Coxsackievirus B3
  IC50: 22.9 µM
[2]
  selectivity ratio: 3

## C[C@@H](NC(=O)c1cccc2[nH]c(-c3ccc([N+](=O)[O-])o3)nc12)[C@H](O)c1ccc(Cl)cc1
[1]
  CC50: 48.6 µM
Coxsackievirus B3
  IC50: 16.2 µM
[2]
  selectivity ratio: 3

## COc1ccc(-c2nc3c(C(=O)NCCCO)cccc3[nH]2)cc1OC
[6]
  selectivity ratio: 3.6
[1]
  CC50: 46 µM
Coxsackievirus B3
  IC50: 17.2 µM
[2]
  selectivity ratio: 2.7
[3]
  selectivity ratio: 2.1
[5]
  selectivity ratio: 2.7
Coxsackievirus B6
  IC50: 12.1 µM
Enterovirus A71 [7]
  IC50: 20.9 µM
Coxsackievirus A16; [8]
  IC50: 20.9 µM

## CCC(CC)NC(=O)c1cccc2[nH]c(-c3ccc(OC)c(OC)c3)nc12
[6]
  selectivity ratio: 3
[1]
  CC50: 2.23 µM
Coxsackievirus B3
  IC50: 0.7 µM
[2]
  selectivity ratio: 3
[3]
  selectivity ratio: 3
[5]
  selectivity ratio: 3
Coxsackievirus B6
  IC50: 0.736 µM
Enterovirus A71 [7]
  IC50: 0.736 µM
Coxsackievirus A16; [8]
  IC50: 0.736 µM

## COc1ccc(-c2nc3c(C(=O)Nc4cnc(Cl)cn4)cccc3[nH]2)cc1OC
[6]
  selectivity ratio: 4.3
[1]
  CC50: 78.3 µM
Coxsackievirus B3
  IC50: 18.4 µM
[2]
  selectivity ratio: 4.3
[3]
  selectivity ratio: 4.3
[5]
  selectivity ratio: 4.3
Coxsackievirus B6
  IC50: 18.1 µM
Enterovirus A71 [7]
  IC50: 18.1 µM
Coxsackievirus A16; [8]
  IC50: 18.1 µM

## COc1ccc(-c2nc3c(C(=O)Nc4ccccc4F)cccc3[nH]2)c(OC)c1OC
[1]
  CC50: 37.8 µM
Coxsackievirus B3
  IC50: 9.8 µM
[2]
  selectivity ratio: 3.9
[3]
  selectivity ratio: 3
Coxsackievirus A16; [8]
  IC50: 16.9 µM

## COc1ccc(-c2nc3c(C(=O)N[C@H](CO)[C@H](O)c4ccc([N+](=O)[O-])cc4)cccc3[nH]2)c(OC)c1OC
[6]
  selectivity ratio: 2.1
[1]
  CC50: 9.85 µM
Coxsackievirus B3
  IC50: 4.73 µM
[2]
  selectivity ratio: 2
[3]
  selectivity ratio: 2.1
[5]
  selectivity ratio: 2.7
Coxsackievirus B6
  IC50: 4.73 µM
Enterovirus A71 [7]
  IC50: 3.68 µM
Coxsackievirus A16; [8]
  IC50: 4.73 µM

## COc1ccc(-c2nc3c(C(=O)NCCCO)cccc3[nH]2)c(OC)c1OC
[6]
  selectivity ratio: 2.7
[1]
  CC50: 40 µM
Coxsackievirus B3
  IC50: 19.5 µM
[2]
  selectivity ratio: 2.1
[3]
  selectivity ratio: 2.1
[5]
  selectivity ratio: 2.7
Coxsackievirus B6
  IC50: 19.2 µM
Enterovirus A71 [7]
  IC50: 14.9 µM
Coxsackievirus A16; [8]
  IC50: 19.2 µM

## CCC(CC)NC(=O)c1cccc2[nH]c(-c3ccc(OC)c(OC)c3OC)nc12
[6]
  selectivity ratio: 1.7
[1]
  CC50: 32.3 µM
Coxsackievirus B3
  IC50: 18.7 µM
[2]
  selectivity ratio: 1.7
[3]
  selectivity ratio: 1.7
[5]
  selectivity ratio: 1.73
Coxsackievirus B6
  IC50: 18.7 µM
Enterovirus A71 [7]
  IC50: 18.7 µM
Coxsackievirus A16; [8]
  IC50: 18.7 µM

## COc1ccc(-c2nc3c(C(=O)Nc4cnc(Cl)cn4)cccc3[nH]2)c(OC)c1OC
[6]
  selectivity ratio: 3.9
[1]
  CC50: 65.2 µM
Coxsackievirus B3
  IC50: 17.4 µM
[2]
  selectivity ratio: 3.8
[3]
  selectivity ratio: 3.9
[5]
  selectivity ratio: 3.9
Coxsackievirus B6
  IC50: 16.9 µM
Enterovirus A71 [7]
  IC50: 16.9 µM
Coxsackievirus A16; [8]
  IC50: 16.9 µM

## COc1ccc(-c2nc3c(C(=O)Nc4nc5ccccc5[nH]4)cccc3[nH]2)c(OC)c1OC
[6]
  selectivity ratio: 1.7
[1]
  CC50: 29 µM
Coxsackievirus B3
  IC50: 16.9 µM
[2]
  selectivity ratio: 1.7
[3]
  selectivity ratio: 1.7
[5]
  selectivity ratio: 1.7
Coxsackievirus B6
  IC50: 16.7 µM
Enterovirus A71 [7]
  IC50: 16.7 µM
Coxsackievirus A16; [8]
  IC50: 16.7 µM

## COc1ccc(-c2nc3c(C(=O)N[C@H](CO)[C@H](O)c4ccc([N+](=O)[O-])cc4)cccc3[nH]2)cc1OC
[1]
  CC50: 14.5 µM
[3]
  selectivity ratio: 1.7
Coxsackievirus A16; [8]
  IC50: 8.37 µM

## COc1ccc(-c2nc3c(C(=O)Nc4c[nH]cn4)cccc3[nH]2)cc1OC
[1]
  CC50: 306 µM
[3]
  selectivity ratio: 3
Coxsackievirus A16; [8]
  IC50: 102 µM

## COc1ccc(-c2nc3c(C(=O)Nc4ncc[nH]4)cccc3[nH]2)cc1OC
Vero
  TC50: Not Active
Coxsackievirus A16; vero
  IC50: Not Active

## COc1ccc(-c2nc3c(C(=O)Nc4nc(C#N)c(C#N)[nH]4)cccc3[nH]2)cc1OC
[1]
  CC50: 43.1 µM
[3]
  selectivity ratio: 4.3
Coxsackievirus A16; [8]
  IC50: 9.98 µM

## COc1ccc(-c2nc3c(C(=O)Nc4cnccn4)cccc3[nH]2)cc1OC
[1]
  CC50: 98.8 µM
[3]
  selectivity ratio: 3
Coxsackievirus A16; [8]
  IC50: 32.9 µM

## COc1ccc(-c2nc3c(C(=O)Nc4nc5ccccc5[nH]4)cccc3[nH]2)cc1OC
[1]
  CC50: 51.8 µM
[3]
  selectivity ratio: 5.2
Coxsackievirus A16; [8]
  IC50: 9.98 µM

## COc1ccc(-c2nc3c(C(=O)Nc4ncccc4O)cccc3[nH]2)cc1OC
[1]
  CC50: 164 µM
[3]
  selectivity ratio: 5.2
Coxsackievirus A16; [8]
  IC50: 31.7 µM

## O=C(Nc1ccccc1F)c1cccc2[nH]c(-c3ccncc3)nc12
[1]
  CC50: 111 µM
Coxsackievirus B3
  IC50: 37.2 µM
[2]
  selectivity ratio: 3

## O=C(Nc1ccccc1)c1cccc2[nH]c(-c3cccnc3)nc12
[1]
  CC50: 34.2 µM
Coxsackievirus B3
  IC50: 3.72 µM
[2]
  selectivity ratio: 9.2

## NC(=O)c1cccc2[nH]c(-c3cccnc3)nc12
[1]
  CC50: 77.7 µM
Coxsackievirus B3
  IC50: 26 µM
[2]
  selectivity ratio: 3

## O=C(Nc1ccccc1)c1cccc2[nH]c(-c3ccccn3)nc12
[1]
  CC50: 17.9 µM
Coxsackievirus B3
  IC50: 0.459 µM
[2]
  selectivity ratio: 38.9

## O=C(NCCO)c1cccc2[nH]c(-c3ccncc3)nc12
[1]
  CC50: 498 µM

## O=C(Nc1ccccc1F)c1cccc2[nH]c(-c3cccnc3)nc12
[1]
  CC50: 54.7 µM
Coxsackievirus B3
  IC50: 9.73 µM
[2]
  selectivity ratio: 3.2

## O=C(NCCO)c1cccc2[nH]c(-c3cccnc3)nc12
[1]
  CC50: 682 µM
Coxsackievirus B3
  IC50: 90.7 µM
[2]
  selectivity ratio: 7.5

## NC(=O)c1cccc2[nH]c(-c3ccccn3)nc12
[1]
  CC50: 224 µM
Coxsackievirus B3
  IC50: 30.6 µM
[2]
  selectivity ratio: 7.3

## O=C(Nc1ccccc1)c1cccc2[nH]c(-c3ccncc3)nc12
[1]
  CC50: 49.8 µM
Coxsackievirus B3
  IC50: 12.3 µM
[2]
  selectivity ratio: 4

## O=C(NCCO)c1cccc2[nH]c(-c3ccccn3)nc12
[1]
  CC50: 568 µM
Coxsackievirus B3
  IC50: 131 µM
[2]
  selectivity ratio: 4.3

## O=C(Nc1ccccc1F)c1cccc2[nH]c(-c3ccccn3)nc12
[1]
  CC50: 54.7 µM
Coxsackievirus B3
  IC50: 1.63 µM
[2]
  selectivity ratio: 28.4

## NC(=O)c1ncn([C@@H]2O[C@H](CO)[C@@H](O)[C@H]2O)n1 [RIBAVIRIN]
[1]
  CC50: 8190 µM
Coxsackievirus B3
  IC50: 1690 µM
Coxsackievirus B6
  IC50: 910 µM
Enterovirus A71 [7]
  IC50: 2340 µM
Coxsackievirus A16; [8]
  IC50: 4090 µM
